The source made the active and inactive calls. No cut-off for these calls is given here.
How the values were obtained:
[1] = test system: Mus musculus; experiment: Antiinflammatory activity in A/J mouse assessed as inhibition of LPS-induced airway resistance provoked by methacholine at 3 mg/kg, po administered 1 hr prior to LPS-challenge measured after 18 hrs relative to vehicle-treated control; type: functional
[2] = test system: Mus musculus; experiment: Antiinflammatory activity in A/J mouse assessed as inhibition of neutrophil accumulation in bronchoalveolar space at 3 mg/kg, po administered 1 hr prior to LPS-challenge measured after 18 hrs relative to vehicle-treated control; type: functional; details: Lung
[3] = test system: Mus musculus; experiment: Antiinflammatory activity in A/J mouse assessed as inhibition of LPS-induced airway elastance provoked by methacholine at 3 mg/kg, po administered 1 hr prior to LPS-challenge measured after 18 hrs relative to vehicle-treated control; type: functional
[4] = test system: Mus musculus; experiment: Antiinflammatory activity in A/J mouse assessed as inhibition of LPS-induced airway elastance provoked by methacholine at 100 umol/kg, po administered 1 hr prior to LPS-challenge measured after 18 hrs relative to vehicle-treated control; type: functional
[5] = organism: Bos taurus; experiment: Inhibition of bovine PDE5 using […] as substrate at 10 uM
[6] = Inhibition of PDE6
[7] = test system: Mus musculus; experiment: Antiinflammatory activity in A/J mouse lung assessed as inhibition of LPS-induced TNFalpha production at 100 umol/kg, po administered 1 hr prior to LPS-challenge measured after 18 hrs relative to vehicle-treated control; type: functional
[8] = Inhibition of bovine PDE3 using [3H]cAMP as substrate; parameters: species or system Bos taurus
[9] = test system: Mus musculus; experiment: Antiinflammatory activity in A/J mouse assessed as inhibition of neutrophil accumulation in bronchoalveolar space at 100 umol/kg, po administered 1 hr prior to LPS-challenge measured after 18 hrs relative to vehicle-treated control; type: functional; details: Lung
[10] = test system: Mus musculus; experiment: Antiinflammatory activity in A/J mouse assessed as inhibition of LPS-induced airway resistance provoked by methacholine at 100 umol/kg, po administered 1 hr prior to LPS-challenge measured after 18 hrs relative to vehicle-treated control; type: functional
[11] = molecular target: T1, cGMP-dependent 3',5'-cyclic phosphodiesterase (Homo sapiens, UniProt O00408); experiment: Inhibition of human PDE2 using [3H]cAMP as substrate at 10 uM
[12] = test system: PBMC; experiment: Antiinflammatory activity in human PBMC assessed as inhibition of LPS-induced TNFalpha production after 24 hrs by ELISA; type: functional, cell-based
[13] = organism: Bos taurus; experiment: Inhibition of bovine PDE1 using [3H]cAMP as substrate at 10 uM
[14] = test system: PBMC; experiment: Antiinflammatory activity in human PBMC assessed as inhibition of LPS-induced TNFalpha production at 10 uM after 24 hrs by ELISA relative to control; type: functional
[15] = test system: Mus musculus; experiment: Antiinflammatory activity in A/J mouse lung assessed as inhibition of LPS-induced IL6 production at 100 umol/kg, po administered 1 hr prior to LPS-challenge measured after 18 hrs relative to vehicle-treated control; type: functional
[16] = Inhibition of bovine PDE4 using [3H]cAMP as substrate; parameters: species or system Bos taurus
[17] = test system: Mus musculus; experiment: Antiinflammatory activity in A/J mouse assessed as inhibition of leukocyte accumulation in bronchoalveolar space at 100 umol/kg, po administered 1 hr prior to LPS-challenge measured after 18 hrs relative to vehicle-treated control; type: functional; details: Lung
[18] = organism: Bos taurus; experiment: Inhibition of bovine PDE4 using [3H]cAMP as substrate at 10 uM
In short: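 Enzyme was PDE4 isolated from the media layer of bovine aorta, run in the two-step activity assay at 1 μM cAMP.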

[19] = test system: Mus musculus; experiment: Antiinflammatory activity in A/J mouse assessed as inhibition of neutrophil accumulation in bronchoalveolar space at 45 umol/kg, po administered 1 hr prior to LPS-challenge measured after 18 hrs relative to vehicle-treated control; type: functional; details: Lung
[20] = test system: Mus musculus; experiment: Antiinflammatory activity in A/J mouse assessed as inhibition of leukocyte accumulation in bronchoalveolar space at 45 umol/kg, po administered 1 hr prior to LPS-challenge measured after 18 hrs relative to vehicle-treated control; type: functional; details: Lung
[21] = test system: Mus musculus; experiment: Antiinflammatory activity in A/J mouse lung assessed as inhibition of LPS-induced IL6 production at 45 umol/kg, po administered 1 hr prior to LPS-challenge measured after 18 hrs relative to vehicle-treated control; type: functional
[22] = test system: Mus musculus; experiment: Antiinflammatory activity in A/J mouse assessed as inhibition of LPS-induced airway resistance provoked by methacholine at 45 umol/kg, po administered 1 hr prior to LPS-challenge measured after 18 hrs relative to vehicle-treated control; type: functional
[23] = test system: Mus musculus; experiment: Antiinflammatory activity in A/J mouse assessed as inhibition of eosinophils accumulation in bronchoalveolar space at 45 umol/kg, po administered 1 hr prior to LPS-challenge measured after 18 hrs relative to vehicle-treated control; type: functional, organism-based; details: Lung
[24] = test system: Mus musculus; experiment: Antiinflammatory activity in A/J mouse assessed as inhibition of mononuclear cell accumulation in bronchoalveolar space at 45 umol/kg, po administered 1 hr prior to LPS-challenge measured after 18 hrs relative to vehicle-treated control; type: functional, organism-based; details: Lung
[25] = test system: Mus musculus; experiment: Antiinflammatory activity in A/J mouse lung assessed as inhibition of LPS-induced TNFalpha production at 45 umol/kg, po administered 1 hr prior to LPS-challenge measured after 18 hrs relative to vehicle-treated control; type: functional
[26] = test system: Mus musculus; experiment: Antiinflammatory activity in A/J mouse assessed as inhibition of LPS-induced airway elastance provoked by methacholine at 45 umol/kg, po administered 1 hr prior to LPS-challenge measured after 18 hrs relative to vehicle-treated control; type: functional
[27] = test system: Mus musculus; experiment: Proemetic activity in A/J mouse assessed as reversal of xylazine/katamine-induced anesthesia at 1 to 50 umol/kg, sc administered 30 mins prior xylazine/ketamine-administration; type: ADME, organism-based; details: in vivo, 0.5 h
[28] = Inhibition of PDE6 at 10 uM
[29] = organism: Bos taurus; experiment: Inhibition of bovine PDE3 using [3H]cAMP as substrate at 10 uM
[30] = molecular target: T1, cGMP-dependent 3',5'-cyclic phosphodiesterase; experiment: Inhibition of human PDE2 using [3H]cAMP as substrate
[31] = molecular target: 3',5'-cyclic-AMP phosphodiesterase 4B (Homo sapiens, UniProt Q07343); experiment: Inhibition of human recombinant PDE4B
[32] = molecular target: 3',5'-cyclic-AMP phosphodiesterase 4C (Homo sapiens, UniProt Q08493); experiment: Inhibition of human recombinant PDE4C
[33] = molecular target: 3',5'-cyclic-AMP phosphodiesterase 4D (Homo sapiens, UniProt Q08499); experiment: Inhibition of human recombinant PDE4D
[34] = test system: Mus musculus; experiment: Proemetic activity in A/J mouse assessed as reversal of xylazine/katamine-induced anesthesia at 30 to 200 umol/kg, sc administered 30 mins prior xylazine/ketamine-administration; type: ADME, organism-based; details: in vivo, 0.5 h
[35] = molecular target: 3',5'-cyclic-AMP phosphodiesterase 4A (Homo sapiens, UniProt P27815); experiment: Inhibition of human recombinant PDE4A
[36] = Inhibition of bovine PDE5 using […] as substrate; parameters: species or system Bos taurus

T1 sequence (O00408 whole entry): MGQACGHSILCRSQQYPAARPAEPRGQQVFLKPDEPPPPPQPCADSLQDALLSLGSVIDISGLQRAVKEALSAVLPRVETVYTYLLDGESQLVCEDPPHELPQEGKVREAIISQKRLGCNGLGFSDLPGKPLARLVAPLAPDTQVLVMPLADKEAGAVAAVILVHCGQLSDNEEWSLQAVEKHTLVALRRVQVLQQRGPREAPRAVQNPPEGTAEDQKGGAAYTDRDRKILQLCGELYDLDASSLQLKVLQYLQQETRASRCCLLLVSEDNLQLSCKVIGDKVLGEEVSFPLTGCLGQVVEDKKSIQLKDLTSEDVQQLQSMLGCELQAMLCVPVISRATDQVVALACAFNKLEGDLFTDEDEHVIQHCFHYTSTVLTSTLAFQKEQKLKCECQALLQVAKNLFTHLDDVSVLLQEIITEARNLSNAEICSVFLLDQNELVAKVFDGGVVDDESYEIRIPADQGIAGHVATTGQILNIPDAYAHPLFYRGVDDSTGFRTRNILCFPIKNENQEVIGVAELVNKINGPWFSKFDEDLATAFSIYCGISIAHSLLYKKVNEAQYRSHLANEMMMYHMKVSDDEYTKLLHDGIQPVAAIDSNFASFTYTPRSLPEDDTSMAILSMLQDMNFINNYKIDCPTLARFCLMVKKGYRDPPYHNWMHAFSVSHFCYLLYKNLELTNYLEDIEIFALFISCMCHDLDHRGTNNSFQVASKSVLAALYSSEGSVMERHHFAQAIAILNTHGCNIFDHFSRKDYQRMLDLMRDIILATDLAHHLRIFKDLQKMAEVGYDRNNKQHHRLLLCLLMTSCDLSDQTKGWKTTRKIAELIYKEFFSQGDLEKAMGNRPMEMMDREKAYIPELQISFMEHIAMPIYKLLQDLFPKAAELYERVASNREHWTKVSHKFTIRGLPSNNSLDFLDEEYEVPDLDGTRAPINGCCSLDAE
3',5'-cyclic-AMP phosphodiesterase 4A, sequence (P27815 whole entry): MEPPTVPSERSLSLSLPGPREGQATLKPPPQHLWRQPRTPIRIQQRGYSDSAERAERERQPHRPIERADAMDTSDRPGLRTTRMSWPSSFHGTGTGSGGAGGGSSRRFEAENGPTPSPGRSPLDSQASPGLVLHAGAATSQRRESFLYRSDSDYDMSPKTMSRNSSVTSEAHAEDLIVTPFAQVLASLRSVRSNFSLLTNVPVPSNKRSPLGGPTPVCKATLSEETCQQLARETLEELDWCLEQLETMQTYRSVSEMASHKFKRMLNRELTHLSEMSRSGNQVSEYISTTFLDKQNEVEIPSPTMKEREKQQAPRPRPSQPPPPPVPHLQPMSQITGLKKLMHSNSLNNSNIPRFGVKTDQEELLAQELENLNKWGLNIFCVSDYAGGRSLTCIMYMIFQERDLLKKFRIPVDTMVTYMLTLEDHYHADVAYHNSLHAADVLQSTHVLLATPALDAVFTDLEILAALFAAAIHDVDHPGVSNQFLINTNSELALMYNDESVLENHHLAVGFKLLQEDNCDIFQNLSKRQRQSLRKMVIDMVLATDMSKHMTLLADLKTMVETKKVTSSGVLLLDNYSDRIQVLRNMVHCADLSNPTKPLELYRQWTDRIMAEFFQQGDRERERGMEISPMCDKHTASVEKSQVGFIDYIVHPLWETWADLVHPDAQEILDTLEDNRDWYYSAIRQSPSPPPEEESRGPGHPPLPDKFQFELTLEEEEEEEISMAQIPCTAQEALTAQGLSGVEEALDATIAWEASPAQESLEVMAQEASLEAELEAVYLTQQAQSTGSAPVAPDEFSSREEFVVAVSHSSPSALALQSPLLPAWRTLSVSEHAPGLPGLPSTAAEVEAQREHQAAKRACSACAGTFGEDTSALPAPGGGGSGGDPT
3',5'-cyclic-AMP phosphodiesterase 4B, sequence (Q07343 whole entry): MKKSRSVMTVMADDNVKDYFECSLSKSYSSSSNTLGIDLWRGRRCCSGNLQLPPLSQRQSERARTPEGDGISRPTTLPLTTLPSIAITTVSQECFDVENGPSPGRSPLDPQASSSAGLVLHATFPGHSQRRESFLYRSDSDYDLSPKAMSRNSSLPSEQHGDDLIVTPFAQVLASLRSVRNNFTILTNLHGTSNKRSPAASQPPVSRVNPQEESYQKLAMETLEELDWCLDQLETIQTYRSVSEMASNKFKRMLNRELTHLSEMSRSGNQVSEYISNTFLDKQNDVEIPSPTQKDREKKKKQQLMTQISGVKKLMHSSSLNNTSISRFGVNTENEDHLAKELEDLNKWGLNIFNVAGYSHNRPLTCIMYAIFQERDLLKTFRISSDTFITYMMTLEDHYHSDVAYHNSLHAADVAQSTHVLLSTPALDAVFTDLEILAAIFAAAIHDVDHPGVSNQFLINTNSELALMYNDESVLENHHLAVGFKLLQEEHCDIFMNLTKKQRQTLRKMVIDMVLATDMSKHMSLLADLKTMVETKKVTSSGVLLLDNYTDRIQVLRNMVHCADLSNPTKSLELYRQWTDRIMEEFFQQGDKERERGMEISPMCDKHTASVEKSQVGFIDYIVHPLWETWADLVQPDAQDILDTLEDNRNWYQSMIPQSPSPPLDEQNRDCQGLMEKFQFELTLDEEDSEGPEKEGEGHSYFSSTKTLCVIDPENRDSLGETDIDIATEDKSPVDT
3',5'-cyclic-AMP phosphodiesterase 4C, sequence (Q08493 whole entry): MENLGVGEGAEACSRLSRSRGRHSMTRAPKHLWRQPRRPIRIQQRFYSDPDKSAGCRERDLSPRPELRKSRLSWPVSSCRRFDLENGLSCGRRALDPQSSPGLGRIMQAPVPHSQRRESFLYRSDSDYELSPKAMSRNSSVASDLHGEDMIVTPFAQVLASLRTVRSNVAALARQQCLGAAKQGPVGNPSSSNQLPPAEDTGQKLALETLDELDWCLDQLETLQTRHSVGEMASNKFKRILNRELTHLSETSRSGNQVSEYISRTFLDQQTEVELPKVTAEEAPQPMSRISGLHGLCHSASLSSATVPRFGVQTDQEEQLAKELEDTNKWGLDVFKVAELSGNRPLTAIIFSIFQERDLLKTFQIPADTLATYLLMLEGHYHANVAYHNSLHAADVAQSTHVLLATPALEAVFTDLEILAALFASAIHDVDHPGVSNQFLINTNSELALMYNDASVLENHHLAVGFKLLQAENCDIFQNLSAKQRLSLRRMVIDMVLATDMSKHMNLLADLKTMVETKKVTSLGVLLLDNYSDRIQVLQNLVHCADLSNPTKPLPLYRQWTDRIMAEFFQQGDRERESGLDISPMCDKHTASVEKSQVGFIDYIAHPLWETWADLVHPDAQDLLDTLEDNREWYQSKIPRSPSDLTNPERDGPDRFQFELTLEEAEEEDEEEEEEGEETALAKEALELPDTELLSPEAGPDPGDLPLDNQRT
3',5'-cyclic-AMP phosphodiesterase 4D, sequence (Q08499 whole entry): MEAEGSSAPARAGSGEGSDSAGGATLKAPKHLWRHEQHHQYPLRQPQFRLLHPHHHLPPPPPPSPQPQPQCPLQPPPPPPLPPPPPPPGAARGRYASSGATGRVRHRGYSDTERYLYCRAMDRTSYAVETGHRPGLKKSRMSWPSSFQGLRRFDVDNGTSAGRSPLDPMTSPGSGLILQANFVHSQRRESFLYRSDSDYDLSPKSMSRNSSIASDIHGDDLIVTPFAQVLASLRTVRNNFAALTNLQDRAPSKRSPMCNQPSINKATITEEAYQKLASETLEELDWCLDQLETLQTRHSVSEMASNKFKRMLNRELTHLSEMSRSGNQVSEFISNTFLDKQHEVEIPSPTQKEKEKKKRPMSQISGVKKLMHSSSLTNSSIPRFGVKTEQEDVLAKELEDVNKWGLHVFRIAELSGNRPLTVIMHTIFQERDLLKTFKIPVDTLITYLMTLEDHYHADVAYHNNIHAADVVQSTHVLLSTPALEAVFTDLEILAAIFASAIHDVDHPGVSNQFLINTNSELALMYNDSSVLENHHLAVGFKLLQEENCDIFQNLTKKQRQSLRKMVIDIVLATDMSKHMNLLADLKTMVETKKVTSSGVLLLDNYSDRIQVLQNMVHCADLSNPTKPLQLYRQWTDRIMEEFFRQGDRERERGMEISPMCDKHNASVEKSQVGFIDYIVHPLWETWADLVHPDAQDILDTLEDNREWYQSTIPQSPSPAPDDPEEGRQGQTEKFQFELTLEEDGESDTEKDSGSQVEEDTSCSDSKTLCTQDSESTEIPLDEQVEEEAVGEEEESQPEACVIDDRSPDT

Row | inhibition [5] [%] | IC50 [8] [nM] | inhibition [11] [%] | inhibition [13] [%] | IC50 [16] [nM] | inhibition [18] [%] | inhibition [28] [%] | IC50 [31] [nM] | IC50 [32] [nM] | IC50 [33] [nM] | IC50 [35] [nM] | SMILES | inhibition in vivo at 100 µmol/kg [4] [%] | inhibition in vivo at 100 µmol/kg [7] [%] | inhibition in vivo at 100 µmol/kg [9] [%] | inhibition in vivo at 100 µmol/kg [10] [%] | EC50 [12] [nM] | inhibition at 10 µM [14] [%] | inhibition in vivo at 100 µmol/kg [15] [%] | inhibition in vivo at 100 µmol/kg [17] [%] | also measured
1 |  |  |  |  |  |  |  |  |  |  |  | COc1ccc([C@]2(C#N)CC[C@@H](C(=O)O)CC2)cc1OC1CCCC1 [CILOMILAST] |  |  |  |  |  |  |  |  | inhibition in vivo at 3 mg/kg [1]: 93%; inhibition in vivo at 3 mg/kg [2]: 43%; inhibition in vivo at 3 mg/kg [3]: 93%
2 | 30.9 | 18800 | 40.8 | 38.7 | 300 | 95.8 |  |  |  |  |  | COc1ccc(/C=N/N(C)C(=O)c2ccc(OC)c(OC)c2)cc1OC | 79 | 74 | 50 | 92 | 1180 | 92 | 65 | 53 | IC50 [6]: 17600 nM
3 |  |  |  |  | 800 |  |  |  |  |  |  | COc1ccc(C2CNC(=O)C2)cc1OC1CCCC1 (stereo not drawn) [ROLIPRAM] |  |  |  |  | 130 |  |  |  | inhibition in vivo at 45 µmol/kg [19]: 70%; inhibition in vivo at 45 µmol/kg [20]: 70%; inhibition in vivo at 45 µmol/kg [21]: 54%; inhibition in vivo at 45 µmol/kg [22]: 95%; inhibition [23]: Active; inhibition [24]: Active; inhibition in vivo at 45 µmol/kg [25]: 69%; inhibition in vivo at 45 µmol/kg [26]: 96%; Activity [27]: Toxic
4 | 5.1 |  | 4 | 0 | 110 | 96.3 | 0.6 |  |  |  |  | COc1ccc(/C=N/N(C)C(=O)c2ccc3c(c2)OCO3)cc1OC | 64 | 80 | 67 | 56 | 540 | 90 | 92 | 62 | inhibition [29]: 19.4%
5 | 13.9 | 6200 |  | 11 | 210 | 97.8 | 11 |  |  |  |  | COc1ccc(/C=N/N(C)C(=O)c2ccccc2OC)cc1OC | 59 | 100 | 53 | 61 | 1590 | 80 | 99 | 52 | IC50 [30]: 16800 nM
6 | 27.9 | 11800 | 39.3 | 28.3 | 50 | 98.4 |  | 47 | 206 | 31 | 64 | COc1ccc(/C=N/N(C)C(=O)c2ccc(O)cc2)cc1OC | 61 | 35 | 60 | 36 | 520 | 83 | 6 | 65 | IC50 [6]: 9100 nM; Activity [34]: Non-toxic
7 |  |  |  |  |  |  |  | 231 | 3690 | 622 | 162 | Clc1ncnc2ccccc12 |  |  |  |  |  |  |  |  | 
8 |  | 6700 | 35.5 | 25.1 | 105 | 98.3 | 35.2 | 53 | 505 | 74 | 159 | COc1ccc(C(=O)N(C)/N=C/c2ccc(OC)c(OC)c2)cc1 | 62 | 51 | 68 | 61 | 1450 | 84 | 45 | 81 | IC50 [36]: 150 nM; Activity [34]: Non-toxic
